# Calls of active or inactive are those of the source. The rule behind the calls is not given here.
# Columns and labels:
# [1] = target: T1, Muscarinic acetylcholine receptor M4 (Homo sapiens) (UniProt P08173); assay: Positive allosteric modulation at Rluc-tagged human M4 mAChR expressed in Flp-In-CHO cells co-expressing eYFP-tagged beta-arrestin 2 assessed as ACh-mediated beta-arrestin 2 recruitment co-operativity (log alpha beta) incubated for 5 mins by luminometry; type: cell-based; details: filed as positive allosteric modulator
# T1 sequence (whole entry): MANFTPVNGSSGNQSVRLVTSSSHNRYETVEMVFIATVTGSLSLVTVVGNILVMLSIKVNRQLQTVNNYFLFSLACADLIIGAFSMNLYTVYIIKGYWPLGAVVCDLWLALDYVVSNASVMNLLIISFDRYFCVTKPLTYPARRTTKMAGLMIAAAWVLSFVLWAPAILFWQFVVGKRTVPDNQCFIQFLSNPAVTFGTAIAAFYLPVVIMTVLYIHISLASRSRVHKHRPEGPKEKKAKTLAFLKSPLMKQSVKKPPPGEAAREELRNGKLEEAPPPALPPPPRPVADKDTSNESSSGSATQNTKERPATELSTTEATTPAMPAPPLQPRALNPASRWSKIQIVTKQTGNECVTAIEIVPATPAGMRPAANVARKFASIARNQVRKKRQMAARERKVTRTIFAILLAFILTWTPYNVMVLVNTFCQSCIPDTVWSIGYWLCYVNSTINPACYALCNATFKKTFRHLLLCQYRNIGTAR
# How it was run: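 FlpInCHO cells co-transfected with human M4-Rluc8 (20 ng/well) and β-arrestin-2-eYFP (80 ng/well) using PEI, assayed after 48 h. Coelenterazine h (5 μM) preincubated 5 min, then ACh plus modulator ranges for 5 min at 37 °C; BRET at 475/535 nm. Fit to simplified operational model with slope 1 and KB fixed from binding. 4–5 experiments in duplicate.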
# [2] = target: T1, Muscarinic acetylcholine receptor M4 (Homo sapiens); assay: Displacement of 3[H]-NMS from human M4 mAChR expressed in Flp-In-CHO cells assessed as binding constant incubated for 6 hrs by microbeta2 plate reader assay; type: cell-based; details: filed as positive allosteric modulator
# How it was run: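 Intact FlpInCHO-hM4 cells, 20,000/well grown overnight, in HBSS pH 7.4 with [3H]-NMS 0.5 nM, ACh (0.01 μM–10 mM) and modulator (0.1–10 μM), shaken 6 h at room temperature. Washed with ice-cold 0.9% NaCl, then scintillation counting. Nonspecific binding defined with 10 μM atropine. pKB and log α(ACh) from global fit to allosteric ternary complex model, with log α′(NMS) fixed at –3 under strong negative cooperativity. 4–5 experiments in duplicate.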
# [3] = Drug concentration in brain of naive C57BL/6J mouse at 10 mg/kg, ip measured after 90 mins; type: ADME, organism-based; details: read-out: Ct
# How it was run: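 Male C57Bl/6J mice, naïve, 10–12 weeks old, dosed i.p. at 10 mg/kg in 10% DMSO, 1.1% Tween 80, 21.8 mM Tris. Blood by cardiac puncture under anaesthesia at 20 or 90 min (n = 2–3 per time point). Brain concentration corrected for compound in brain vasculature. Mean nM ± SEM reported; Kp = Cbrain/Cplasma, reported as a range.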
# [4] = target: T1, Muscarinic acetylcholine receptor M4 (Homo sapiens); assay: Positive allosteric modulation at human M4 mAChR expressed in Flp-In-CHO cells co-expressing CAMYEL biosensor assessed as change in maximum ACh-mediated response at 10 uM incubated for 5 mins by BRET assay relative to control; type: cell-based
# How it was run: (§1)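 FlpInCHO cells stably expressing human M4 mAChR, transiently transfected with CAMYEL cAMP BRET biosensor (60 ng/well, PEI), assayed 48 h later in HBSS pH 7.4. Full ACh concentration-response curve alone or with modulator at 1 or 10 μM, co-added with coelenterazine h (5 μM), 5 min, 37 °C. Three-parameter logistic fit; ACh curve values subtracted from ACh+modulator values. Δbaseline and ΔEmax given as % of maximal ACh response without modulator. 4 experiments in duplicate, SEM pooled.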
# [5] = target: T1, Muscarinic acetylcholine receptor M4 (Homo sapiens); assay: Positive allosteric modulation at human M4 mAChR expressed in Flp-In-CHO cells co-expressing CAMYEL biosensor assessed as change in ACh-mediated response incubated for 5 mins by BRET assay; type: cell-based; details: filed as positive allosteric modulator; how it was run: as §1
# [6] = target: T1, Muscarinic acetylcholine receptor M4 (Homo sapiens); assay: Positive allosteric modulation at human M4 mAChR expressed in Flp-In-CHO cells assessed as increase in ERK1/2 phosphorylation at 10 uM incubated for 5 mins […]; type: cell-based; details: filed as positive allosteric modulator
# How it was run: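 FlpInCHO cells stably expressing human M1–M5 mAChRs, serum-deprived in HBSS 4 h at 37 °C, then ACh (10 nM–10 μM) with or without modulator at 10 μM for 5 min at 37 °C. Cells lysed and frozen overnight. pERK1/2 measured by AlphaScreen SureFire Ultra, as % of response to 10% FBS.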
# [7] = target: T1, Muscarinic acetylcholine receptor M4 (Homo sapiens); assay: Positive allosteric modulation at human M4 mAChR expressed in Flp-In-CHO cells co-expressing CAMYEL biosensor assessed as ACh-mediated cAMP signalling co-operativity (log alpha beta) incubated for 5 mins by BRET assay; type: functional, cell-based; details: filed as positive allosteric modulator
# How it was run: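 CAMYEL-transfected FlpInCHO-hM4 cells (48 h post-transfection) given ACh and modulator concentration ranges in full interaction design, 5 min at 37 °C; BRET read with coelenterazine h. Fit to complete operational model of allosterism and agonism with ACh KA and modulator KB fixed from binding assays. Gives log τB and log αβ. 4–5 experiments in duplicate.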
# [8] = target: T1, Muscarinic acetylcholine receptor M4 (Homo sapiens); assay: […] human M4 mAChR expressed in Flp-In-CHO cells co-expressing CAMYEL biosensor assessed as change in baseline response at 10 uM incubated for 5 mins by BRET assay relative to control; type: cell-based; how it was run: as §1
# [9] = target: T2, Muscarinic acetylcholine receptor M1 (Homo sapiens) (UniProt P11229); assay: Positive allosteric modulation at human M1 mAChR expressed in Flp-In-CHO cells at 10 uM incubated for 5 mins by AlphaScreen SureFire Ultra pERK1/2 assay
# T2 sequence (whole entry): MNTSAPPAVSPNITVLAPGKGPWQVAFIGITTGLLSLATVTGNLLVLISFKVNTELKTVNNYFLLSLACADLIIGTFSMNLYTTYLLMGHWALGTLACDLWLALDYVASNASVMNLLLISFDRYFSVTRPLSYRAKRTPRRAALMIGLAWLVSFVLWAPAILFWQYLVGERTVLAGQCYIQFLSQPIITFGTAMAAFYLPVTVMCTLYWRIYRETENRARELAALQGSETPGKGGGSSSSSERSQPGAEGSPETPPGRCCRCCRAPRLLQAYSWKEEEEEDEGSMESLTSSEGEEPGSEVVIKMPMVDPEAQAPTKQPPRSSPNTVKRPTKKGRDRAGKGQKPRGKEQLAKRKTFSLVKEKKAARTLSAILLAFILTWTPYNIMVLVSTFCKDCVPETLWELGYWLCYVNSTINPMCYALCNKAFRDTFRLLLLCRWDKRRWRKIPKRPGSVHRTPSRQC
# [10] = filed as positive allosteric modulator
Compound,log(activity) [1],pKb [2],concentration at 1.5 h [3] [nM],Emax [4] [%],deltapEC50 [5],Activity [6],log(activity) [7],Activity [8] [%],Activity [9],"Emax [4, 10] [%]","Activity [8, 10] [%]"
Cc1ccc(-c2cnn(CC3CCCC3)c2)c(-c2ccc(N)c([N+](=O)[O-])c2)n1,1.18,4.75,373,5.6,1.27,Active,1.91,8.48,inactive,,
Cc1ccc(-c2cnn(CC3CCCC3)c2)c(-c2ccc3c(c2)C(=O)N(C)C3)n1,1.94,6.22,9,,1.48,Active,2.34,,inactive,44.7,103
Cc1ccc(-c2cnn(CC3CCCC3)c2)c(-c2ccc(F)c(F)c2)n1,1.55,4.53,255,,0.76,Active,2.65,,inactive,129,51.4
